{"data": "Measured values gathered from unrelated publications", "medium": "plasma", "note": "Compare with care: the assays were run in different laboratories."}
{"Structure (SMILES)": "CC(=O)N(C)[C@H]1CCN(C(=O)c2cnc3c(c2)C[C@](C)(c2ccc(F)cc2)N3)C1", "system": "male human", "setting": "oral, 30 mg, multiple doses, once daily, steady state", "half-life": "21.8 h"}
{"Structure (SMILES)": "CC(C)c1nc(N(C)S(C)(=O)=O)nc(-c2ccc(F)cc2)c1/C=C/[C@@H](O)C[C@@H](O)CC(=O)O", "system": "human", "setting": "oral, 10 mg", "half-life": "21.6 h"}
{"Structure (SMILES)": "Cc1cn([C@H]2C[C@H](N=[N+]=[N-])[C@@H](CO)O2)c(=O)[nH]c1=O", "system": "human", "setting": "oral, 600 mg, single dose, healthy volunteers", "half-life": "1.95 h"}
{"Structure (SMILES)": "N#Cc1cccc(-c2ccc3ncc(-c4cc(F)cc(F)c4)c(N4CCC(N)CC4)c3c2)c1O", "system": "human", "setting": "intravenous, 50 µg", "half-life": "30 h"}
{"Structure (SMILES)": "C[C@@H](Oc1ccc(S(C)(=O)=O)cc1C(=O)N1C[C@@H]2C[C@]2(c2cc(C(F)(F)F)on2)C1)C(F)(F)F", "system": "human", "setting": "oral, 10 mg, single dose, fasted, healthy volunteers", "half-life": "38.1 h"}
{"Structure (SMILES)": "COc1ccc2c(c1)CN(C(=O)CCN1CCC(Cc3ccccc3)CC1)CC[S@@+]2[O-]", "system": "male human", "setting": "intravenous, 0.15 mg/kg, single dose, healthy volunteers", "half-life": "6.39 h"}
{"Structure (SMILES)": "CC1(C)CC[C@]2(NC(=O)C(C)(F)F)CC[C@]3(C)[C@H](C(=O)C=C4[C@@]5(C)C=C(C#N)C(=O)C(C)(C)[C@@H]5CC[C@]43C)[C@@H]2C1", "system": "human", "setting": "oral, 150 mg, single dose", "half-life": "88.3 h"}
{"Structure (SMILES)": "OC[C@H]1O[C@@H](c2cc(Cc3ccc(C4CC4)cc3)c(Cl)c3c2CCO3)[C@H](O)[C@@H](O)[C@@H]1O", "system": "human", "setting": "oral, 0.3 mg, single dose, fasted, healthy volunteers", "half-life": "12.5 h"}
{"Structure (SMILES)": "O=C(COc1ccc(Cl)cc1)NC12CC(c3nnc([C@H]4C[C@@H](OC(F)(F)F)C4)o3)(C1)C2", "system": "human", "setting": "oral, 145 mg, multiple doses, once daily, healthy volunteers", "half-life": "37.5 h"}
{"Structure (SMILES)": "C=CC(=O)NC1CCN(c2ncc3ncnc(Nc4ccc(Oc5ccc6c(c5)ncn6C)c(C)c4)c3n2)CC1", "system": "male human", "setting": "intravenous, 100 µg, healthy volunteers", "half-life": "42.7 h"}
